The test system of data set [1] is NIH3T3. Briefly: Induction of apoptosis in Swiss mouse 3T3 cells assessed as appearance of apoptotic morphology at 100 uM injected directly into intact cells after 3 hrs by Hoechst 33342 staining-based fluorescence microscopy in presence of esterase. Format: cell-based. The settings on record: nih3t3, 3 h.
The subject of data set [2] is Hepatocyte. Briefly: Cytotoxicity against Wistar rat hepatocytes harboring transporter Oatp1b2 assessed as appearance of polarized cell blebbing at 80 nM after 90 mins by differential interference contrast microscopy. Format: ADME, cell-based. To be noted: 1.5 h, 0.08 µM.
The nature of data set [3]: Lipophilicity, logD at pI. Format: physicochemical. The settings on record: octanol/water. In a few lines: (§1)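 In silico estimate under a standard ionic condition (0.1 M Cl⁻, 0.1 M Na⁺/K⁺) at pI and at pH 7.4. pKa was estimated in macro mode at 310 K.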
Data set [4] can be described thus: Stability assessed as formation of nodularin-R by HPLC analysis in presence of pig liver esterase. Format: ADME. To be noted: isolated protein.
Data set [5] has as its system NIH3T3. Briefly: Induction of apoptosis in Swiss mouse 3T3 cells up to 120 uM after 3 hrs by Hoechst 33342 staining-based fluorescence microscopy. Format: cell-based. To be noted: nih3t3, 3 h. In a few lines:
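Swiss 3T3 mouse fibroblasts kept in RPMI with 10% FCS at 37 °C, 5% CO₂. About 7000 cells per well were exposed to various toxin concentrations for 3 h in fresh serum-free medium. The incubation was stopped with buffered formaldehyde containing Hoechst 33342, and apoptosis was scored by fluorescence and DIC microscopy. Mean ± SEM of three experiments.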

The nature of data set [6]: Lipophilicity, logD at pH 7.4. To be noted: buffer. Format: physicochemical. In a few lines:
as §1

In data set [7] the test system is Hepatocyte. Briefly: Cytotoxicity against Wistar rat hepatocytes harboring transporter Oatp1b2 assessed as appearance of polarized cell blebbing at 60 nM after 90 mins by differential interference contrast microscopy. Format: ADME, cell-based. To be noted: 1.5 h, 0.06 µM.
For data set [8], the system named is Hepatocyte. As to the kind of experiment: Cytotoxicity against Wistar rat hepatocytes harboring transporter Oatp1b2 assessed as appearance of polarized cell blebbing at 0.2 uM after 90 mins by differential interference contrast microscopy. To be noted: 1.5 h. Format: ADME, cell-based.
In data set [9] the target is Serine/threonine-protein phosphatase 2A catalytic subunit alpha isoform (Oryctolagus cuniculus) (UniProt P67777). Briefly: Displacement of [125]MC-YR from rabbit skeletal muscle protein phosphatase 2A after 1 hr. To be noted: Muscle tissue. Format: tissue-based.
The subject of data set [10] is Hepatocyte. Briefly: Cytotoxicity against Wistar rat hepatocytes harboring transporter Oatp1b2 assessed as appearance of polarized cell blebbing at 4 uM after 90 mins by differential interference contrast microscopy. To be noted: 1.5 h. Format: ADME, cell-based.

Activity calls are given as the source filed them. The rule behind the calls is not given here. Starred links: 1 amine or outer side, 2 acyl side, 3 side chain; linkers in the order of their positions; H or OH if unused. Positions of bridges follow the written chain, without caps; N, C: chain ends. Non-standard residues stand in square brackets, D forms with d. Residues, ends and D or L forms follow the SMILES beside them. Adda = CO[C@@H](Cc1ccccc1)[C@@H](C)/C=C(C)/C=C/[C@H](N[*:1])[C@H](C)C(=O)[*:2]; X1 = CC(C)C[C@H](N[*:1])C(=O)C[C@@H](C(=O)O)[C@H](C)C(=O)[*:2]; dAsp(3S-Me) = C[C@H](C(=O)[*:3])[C@@H](N[*:1])C(=O)[*:2]; d(γGlu) = O=C(O)[C@@H](CCC(=O)[*:2])N[*:1]; NMeDha = C=C(NC)C(=O)O

Experimental findings from ChEMBL document CHEMBL1155193, “Acyloxymethyl esterification of nodularin-R and microcystin-LA produces inactive protoxins that become reactivated and produce apoptosis inside intact cells” (J Med Chem, 2009) are described below.

Serine/threonine-protein phosphatase 2A catalytic subunit alpha isoform (Oryctolagus cuniculus), sequence (P67777 whole entry, canonical isoform): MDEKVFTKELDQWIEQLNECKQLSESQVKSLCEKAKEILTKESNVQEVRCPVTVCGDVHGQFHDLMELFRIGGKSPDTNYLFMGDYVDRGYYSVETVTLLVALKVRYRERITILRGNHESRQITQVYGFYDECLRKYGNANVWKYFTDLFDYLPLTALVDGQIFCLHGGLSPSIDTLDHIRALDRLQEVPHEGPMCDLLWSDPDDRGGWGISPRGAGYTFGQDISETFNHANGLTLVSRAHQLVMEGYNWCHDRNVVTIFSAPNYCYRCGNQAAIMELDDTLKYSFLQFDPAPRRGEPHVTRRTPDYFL

On to `C/C=C1/C(=O)N[C@@H](C(=O)O)[C@H](C)C(=O)N[C@@H](CCCNC(=N)N)C(=O)N[C@@H](/C=C/C(C)=C/[C@H](C)[C@H](Cc2ccccc2)OC)[C@H](C)C(=O)N[C@@H](C(=O)O)CCC(=O)N1C` [NODULARIN], for which the Activity result in the data set on NIH3T3 [1] and in the data set on Hepatocyte [2] was “Toxic” in each case. In [3], the logD (usually lipophilicity at a set pH, counting ionised and neutral species) is -3.1.
Regarding `C=C1C(=O)N[C@H](C)C(=O)N[C@@H](CC(C)C)C(=O)C[C@@H](C(=O)O)[C@H](C)C(=O)N[C@@H](C)C(=O)N[C@@H](/C=C/C(C)=C/[C@H](C)[C@H](Cc2ccccc2)OC)[C@H](C)C(=O)N[C@@H](C(=O)O)CCC(=O)N1C` [MICROCYSTIN-LA] ([NMeDha][dA][X1]A[Adda][dE]-OH; lactam N-6), the logD in data set [3] was determined as 0.3.
Take `C/C=C1/NC(=O)CC[C@H](C(=O)OCOC(=O)CC)NC(=O)[C@@H](C)[C@H](/C=C/C(C)=C/[C@H](C)[C@H](Cc2ccccc2)OC)NC(=O)[C@H](CCCNC(=N)N)NC(=O)[C@@H](C)[C@H](C(=O)OCOC(=O)CC)NC1=O`: the Stability entry in data set [4] is reported as “Unstable”. Besides, the Activity entry in the data set with NIH3T3 [1] is reported as “Toxic”; in the data set with NIH3T3 [5] it was less than 20%; in the data set with Hepatocyte [7] it was “Toxic”. Moreover, the logD in data set [3] was 1.6; in data set [6] (read-out: logD) it was -0.7.
In the case of `C=C1C(=O)N[C@H](C)C(=O)N[C@@H](CC(C)C)C(=O)N[C@@H](C(=O)O)[C@H](C)C(=O)N[C@@H](CCCNC(=N)N)C(=O)N[C@@H](/C=C/C(C)=C/[C@H](C)[C@H](Cc2ccccc2)OC)[C@H](C)C(=O)N[C@@H](C(=O)O)CCC(=O)N1C` [MICROCYSTIN-LR] (R[Adda][d(γGlu)][NMeDha][dA]L[dAsp(3S-Me)]-OH; lactam N-7), the Activity entry in the data set on NIH3T3 [1] and with Hepatocyte [8] was “Toxic” throughout.
Regarding `C/C=C1/NC(=O)CC[C@H](C(=O)OCOC(C)=O)NC(=O)[C@@H](C)[C@H](/C=C/C(C)=C/[C@H](C)[C@H](Cc2ccccc2)OC)NC(=O)[C@H](CCCNC(=N)N)NC(=O)[C@@H](C)[C@H](C(=O)OCOC(C)=O)NC1=O`, the result in data set [9] was inactive. The Stability result in [4] was “Unstable”. The Activity entry in the data set on NIH3T3 [1] was “Toxic”; in the data set on NIH3T3 [5], less than 20%; with Hepatocyte [7], “Toxic”. The values for the logD in data set [3] and in data set [6] (read-out: logD) were 0.4 and -2, respectively.
Regarding `C/C=C1/NC(=O)CC[C@H](C(=O)O)NC(=O)[C@@H](C)[C@H](/C=C/C(C)=C/[C@H](C)[C@H](Cc2ccccc2)OC)NC(=O)[C@H](CCC/N=C2/N=C(c3ccccc3)C(O)N2)NC(=O)[C@@H](C)[C@H](C(=O)O)NC1=O` (some centres undefined), the Activity result is recorded as “Toxic” in the data set on NIH3T3 [1], less than 20% with NIH3T3 [5] and “Toxic” with Hepatocyte [10]. The logD in data set [3] is -1.4; in data set [6] it was -4.8.
